# Experimental data reported in ChEMBL document CHEMBL1133549, “N4-(omega-Aminoalkyl)-1-[(omega-aminoalkyl)amino]-4- acridinecarboxamides: novel, potent, cytotoxic, and DNA-binding agents” (J Med Chem, 2000).
# System: A2780
# Assay: The compound was tested for cytotoxic activity against A2780 cell line(human ovarian carcinoma )
# Assay type: functional, cell-based
# Conditions: not given
# In short: (§1)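 Human ovarian carcinoma cells (100–5000) were plated and allowed to adhere overnight. Drug was diluted from DMSO stock into aqueous solution at pH 7.0 and applied continuously for 96 h at 37 °C. Growth was read by SRB protein staining. IC50 is 50% growth inhibition versus drug-free controls, from a representative experiment with 4 replicate wells per concentration and 8 control wells.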
row,Molecule,IC50
1,CN(C)CCCNC(=O)c1ccc(NCCCN(C)C)c2cc3ccccc3nc12 [listing 1 of 2 here],1950 nM
2,CN(C)CCNC(=O)c1ccc(NCCNCCO)c2cc3ccccc3nc12,85 nM
3,CN(C)CCNC(=O)c1ccc(NCCN(C)C)c2cc3cc(O)ccc3nc12,110 nM
4,CN(C)CCNC(=O)c1ccc(NCCN(C)C)c2cc3ccccc3nc12,4.3 nM
5,CN(C)CCNC(=O)c1ccc(NCCN(C)C)c2c(=O)c3ccccc3[nH]c12,15 nM
6,CN(C)CCCNC(=O)c1ccc(NCCCN(C)C)c2cc3ccccc3nc12 [listing 2 of 2 here],1950 nM

# System: A2780
# Assay: The compound was tested for cytotoxic activity against A2780/Cs cell line(human ovarian carcinoma
# Assay type: functional, cell-based
# Conditions: not given
# In short: as §1
row,Molecule,IC50
1,CN(C)CCNC(=O)c1ccc(NCCN(C)C)c2cc3ccccc3nc12,7 nM
2,CN(C)CCCNC(=O)c1ccc(NCCCN(C)C)c2cc3ccccc3nc12 [listing 2 of 2 here],1250 nM

# System: A2780cisR
# Assay: The compound was tested for cytotoxic activity against A2780cisR cell line(human ovarian carcinoma )
# Assay type: functional, cell-based
# Conditions: not given
# In short: as §1
row,Molecule,IC50
1,CN(C)CCNC(=O)c1ccc(NCCNCCO)c2cc3ccccc3nc12,91 nM
2,CN(C)CCNC(=O)c1ccc(NCCN(C)C)c2cc3cc(O)ccc3nc12,190 nM

# Same assay, conditions: Homo sapiens, A2780cisR
row,Molecule,IC50
1,CN(C)CCCNC(=O)c1ccc(NCCCN(C)C)c2cc3ccccc3nc12 [listing 1 of 2 here],1250 nM
2,COc1cccc2c1C(=O)c1c(O)c3c(c(O)c1C2=O)C[C@@](O)(C(=O)CO)C[C@@H]3O[C@H]1C[C@H](N)[C@H](O)[C@H](C)O1 [DOXORUBICIN],17 nM

# Same assay, conditions: a2780cisr
row,Molecule,IC50
1,CISPLATIN,3400 nM

# System: CH1
# Assay: The compound was tested for cytotoxic activity against CH1 cell line(human ovarian carcinoma )
# Assay type: functional, cell-based
# Conditions: not given
# In short: as §1
row,Molecule,IC50
1,CN(C)CCCNC(=O)c1ccc(NCCCN(C)C)c2cc3ccccc3nc12 [listing 1 of 2 here],860 nM
2,CN(C)CCNC(=O)c1ccc(NCCNCCO)c2cc3ccccc3nc12,52 nM
3,CN(C)CCNC(=O)c1ccc(NCCN(C)C)c2cc3cc(O)ccc3nc12,150 nM
4,CN(C)CCNC(=O)c1ccc(NCCN(C)C)c2cc3ccccc3nc12,7 nM
5,CN(C)CCNC(=O)c1ccc(NCCN(C)C)c2c(=O)c3ccccc3[nH]c12,20 nM
6,CN(C)CCCNC(=O)c1ccc(NCCCN(C)C)c2cc3ccccc3nc12 [listing 2 of 2 here],860 nM

# System: not listed separately
# Assay: (§2) The compound was tested for cytotoxic activity against CH1/Cs cell line(human ovarian carcinoma)
# Assay type: functional, cell-based
# Conditions: not given
# In short: as §1
row,Molecule,IC50
1,CN(C)CCNC(=O)c1ccc(NCCNCCO)c2cc3ccccc3nc12,46 nM
2,CN(C)CCNC(=O)c1ccc(NCCN(C)C)c2cc3cc(O)ccc3nc12,200 nM
3,CN(C)CCNC(=O)c1ccc(NCCN(C)C)c2cc3ccccc3nc12,5 nM
4,CN(C)CCCNC(=O)c1ccc(NCCCN(C)C)c2cc3ccccc3nc12 [listing 2 of 2 here],530 nM

# System: CH1
# Assay: as §2
# Assay type: functional, cell-based
# Conditions: not given
# In short: as §1
row,Molecule,IC50
1,CN(C)CCCNC(=O)c1ccc(NCCCN(C)C)c2cc3ccccc3nc12 [listing 1 of 2 here],530 nM
2,COc1cccc2c1C(=O)c1c(O)c3c(c(O)c1C2=O)C[C@@](O)(C(=O)CO)C[C@@H]3O[C@H]1C[C@H](N)[C@H](O)[C@H](C)O1 [DOXORUBICIN],450 nM

# System: Nucleic Acid
# Assay: Binding affinity against CT-DNA from calf thymus DNA
# Assay type: nucleic-acid assay
# Conditions: Bos taurus
# In short: (§3)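 Ethidium displacement measured fluorometrically at 20 °C (excitation 546 nm, emission 595 nm). Buffer was 10 mM Na2HPO4, 10 mM NaH2PO4, 1 mM EDTA, pH 7.0, with 1.26 µM ethidium bromide and 1 µM of CT-DNA, [poly(dA-dT)]2 or [poly(dG-dC)]2. Drug was added serially from a ~5 mM DMSO stock. C50 (50% loss of bound-ethidium fluorescence) is the mean of three determinations. Kapp = 1.26/C50 × 10^7.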
row,Molecule,K app
1,CN(C)CCNC(=O)c1ccc(NCCN(C)C)c2cc3cc(N)ccc3nc12,1.4e+09 M⁻¹
2,CN(C)CCNC(=O)c1ccc(NCCNCCO)c2cc3ccccc3nc12,9.9e+07 M⁻¹
3,CN(C)CCNC(=O)c1ccc(NCCN(C)C)c2cc3cc(O)ccc3nc12,2.9e+08 M⁻¹
4,CN(C)CCNC(=O)c1ccc(NCCN(C)C)c2cc3ccccc3nc12,1.5e+09 M⁻¹
5,CN(C)CCNC(=O)c1ccc(NCCN(C)C)c2c(=O)c3ccccc3[nH]c12,3.7e+07 M⁻¹

# System: HT-29
# Assay: The compound was tested for cytotoxic activity against HT-29 cell line(human colon adeno carcinoma)
# Assay type: functional, cell-based
# Conditions: not given
# In short: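 HT29 colon adenocarcinoma cells at 2.5×10^4 cells/mL received drug under protracted exposure for 144 h. Assays were run in triplicate.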
row,Molecule,IC50
1,CN(C)CCCNC(=O)c1ccc(NCCCN(C)C)c2cc3ccccc3nc12 [listing 1 of 2 here],710 nM
2,CN(C)CCNC(=O)c1ccc(NCCNCCO)c2cc3ccccc3nc12,100 nM
3,CN(C)CCNC(=O)c1ccc(NCCN(C)C)c2cc3cc(O)ccc3nc12,850 nM
4,CN(C)CCNC(=O)c1ccc(NCCN(C)C)c2cc3ccccc3nc12,7 nM
5,CN(C)CCNC(=O)c1ccc(NCCN(C)C)c2c(=O)c3ccccc3[nH]c12,94 nM
6,CN(C)CCCNC(=O)c1ccc(NCCCN(C)C)c2cc3ccccc3nc12 [listing 2 of 2 here],710 nM

# System: Nucleic Acid
# Assay: Tested for binding affinity against AT from [poly(dA-dT)]2.
# Assay type: nucleic-acid assay
# Conditions: not given
# In short: as §3
row,Molecule,K app
1,CN(C)CCNC(=O)c1ccc(NCCN(C)C)c2cc3cc(N)ccc3nc12,2.8e+08 M⁻¹
2,CN(C)CCNC(=O)c1ccc(NCCNCCO)c2cc3ccccc3nc12,4.5e+07 M⁻¹
3,CN(C)CCNC(=O)c1ccc(NCCN(C)C)c2cc3cc(O)ccc3nc12,3.1e+07 M⁻¹
4,CN(C)CCNC(=O)c1ccc(NCCN(C)C)c2cc3ccccc3nc12,2.8e+07 M⁻¹

# System: Nucleic Acid
# Assay: Binding affinity against GC from [poly(dG-dC)]2.
# Assay type: nucleic-acid assay
# Conditions: not given
# In short: as §3
row,Molecule,K app
1,CN(C)CCNC(=O)c1ccc(NCCN(C)C)c2cc3cc(N)ccc3nc12,4.1e+08 M⁻¹
2,CN(C)CCNC(=O)c1ccc(NCCNCCO)c2cc3ccccc3nc12,3e+08 M⁻¹
3,CN(C)CCNC(=O)c1ccc(NCCN(C)C)c2cc3cc(O)ccc3nc12,1e+08 M⁻¹
4,CN(C)CCNC(=O)c1ccc(NCCN(C)C)c2cc3ccccc3nc12,2.3e+08 M⁻¹

# System: SK-OV-3
# Assay: The compound was tested for cytotoxic activity against SKOV-3 cell line(human ovarian carcinoma )
# Assay type: functional, cell-based
# Conditions: not given
# In short: as §1
row,Molecule,IC50
1,CN(C)CCCNC(=O)c1ccc(NCCCN(C)C)c2cc3ccccc3nc12 [listing 1 of 2 here],660 nM
2,CN(C)CCNC(=O)c1ccc(NCCNCCO)c2cc3ccccc3nc12,240 nM
3,CN(C)CCNC(=O)c1ccc(NCCN(C)C)c2cc3cc(O)ccc3nc12,900 nM
4,CN(C)CCNC(=O)c1ccc(NCCN(C)C)c2cc3ccccc3nc12,110 nM
5,CN(C)CCNC(=O)c1ccc(NCCN(C)C)c2c(=O)c3ccccc3[nH]c12,400 nM
6,CN(C)CCCNC(=O)c1ccc(NCCCN(C)C)c2cc3ccccc3nc12 [listing 2 of 2 here],660 nM
